Rin1-Abl PPI inh: blocks binding of human Rin1 to Abl | P00519+Q13671 | TR-FRET Rin1/Abl binding, biochemical | inhibition, % at 7.35 µM | 360,000 compounds, 0.4% hits; in the data active = inhibition above about 5%, passing the limit was not always enough
Target sequence (P00519 whole entry, looked up): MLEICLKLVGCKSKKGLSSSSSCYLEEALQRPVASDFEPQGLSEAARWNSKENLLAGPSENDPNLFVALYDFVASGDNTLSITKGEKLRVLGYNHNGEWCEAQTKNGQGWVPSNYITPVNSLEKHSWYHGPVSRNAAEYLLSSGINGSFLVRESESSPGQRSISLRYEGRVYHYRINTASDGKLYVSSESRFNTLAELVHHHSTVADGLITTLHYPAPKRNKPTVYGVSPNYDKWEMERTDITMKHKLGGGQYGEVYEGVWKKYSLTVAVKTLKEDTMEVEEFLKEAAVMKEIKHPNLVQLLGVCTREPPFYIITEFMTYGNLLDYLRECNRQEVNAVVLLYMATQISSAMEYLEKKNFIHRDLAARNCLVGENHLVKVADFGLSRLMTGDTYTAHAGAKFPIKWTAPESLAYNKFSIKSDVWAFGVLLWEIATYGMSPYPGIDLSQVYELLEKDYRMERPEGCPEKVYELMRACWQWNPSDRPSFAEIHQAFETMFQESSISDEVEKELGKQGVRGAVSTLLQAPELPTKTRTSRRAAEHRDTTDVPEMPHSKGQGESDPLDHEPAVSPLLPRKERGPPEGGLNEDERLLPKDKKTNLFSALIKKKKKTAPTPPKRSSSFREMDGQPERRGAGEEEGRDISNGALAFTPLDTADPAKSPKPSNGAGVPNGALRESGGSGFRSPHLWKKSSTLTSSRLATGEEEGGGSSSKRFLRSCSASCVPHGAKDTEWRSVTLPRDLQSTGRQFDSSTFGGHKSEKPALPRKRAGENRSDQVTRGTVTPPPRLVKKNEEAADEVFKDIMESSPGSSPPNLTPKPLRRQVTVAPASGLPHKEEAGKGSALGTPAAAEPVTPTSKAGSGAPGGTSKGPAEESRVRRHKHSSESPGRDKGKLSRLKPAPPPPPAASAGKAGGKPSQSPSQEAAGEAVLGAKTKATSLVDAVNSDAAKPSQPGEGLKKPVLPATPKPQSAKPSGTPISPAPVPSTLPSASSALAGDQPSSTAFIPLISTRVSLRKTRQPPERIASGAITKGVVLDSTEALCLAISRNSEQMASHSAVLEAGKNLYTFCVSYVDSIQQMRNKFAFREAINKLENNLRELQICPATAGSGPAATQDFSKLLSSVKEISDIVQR
Target sequence (Q13671 whole entry, looked up): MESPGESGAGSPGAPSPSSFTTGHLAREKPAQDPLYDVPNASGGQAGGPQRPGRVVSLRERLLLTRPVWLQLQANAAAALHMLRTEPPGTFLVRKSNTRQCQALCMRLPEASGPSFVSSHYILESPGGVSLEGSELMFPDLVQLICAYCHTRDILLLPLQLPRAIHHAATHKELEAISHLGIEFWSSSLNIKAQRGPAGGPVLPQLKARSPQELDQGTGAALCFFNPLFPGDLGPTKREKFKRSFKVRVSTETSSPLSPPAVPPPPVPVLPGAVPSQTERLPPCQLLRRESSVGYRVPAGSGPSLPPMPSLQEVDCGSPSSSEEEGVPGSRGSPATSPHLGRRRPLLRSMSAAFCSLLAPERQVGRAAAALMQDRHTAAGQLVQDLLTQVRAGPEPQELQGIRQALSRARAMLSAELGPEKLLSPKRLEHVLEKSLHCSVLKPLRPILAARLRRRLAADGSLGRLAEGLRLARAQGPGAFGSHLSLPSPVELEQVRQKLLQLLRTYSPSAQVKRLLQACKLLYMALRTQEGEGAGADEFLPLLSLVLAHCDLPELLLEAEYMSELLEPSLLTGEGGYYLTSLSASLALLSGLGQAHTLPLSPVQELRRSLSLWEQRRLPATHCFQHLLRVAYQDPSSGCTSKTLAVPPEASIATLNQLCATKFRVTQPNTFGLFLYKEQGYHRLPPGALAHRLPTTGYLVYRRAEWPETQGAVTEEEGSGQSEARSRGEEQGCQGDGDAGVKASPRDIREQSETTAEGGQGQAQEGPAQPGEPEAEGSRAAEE
SKN-1 inh: inhibitors of C. elegans SKN-1; C. elegans VP596 Pgst-4::GFP/RFP ratio, acrylamide-induced, 24 h; 360,000 compounds, 0.49% hits; inhibition, % at 21.8 µM;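 active = interference check ratio from 0.5 to 1.5 plus GFP to RFP signal ratio inhibition reaching or exceeding a fixed threshold, cut at about 30% in these data, passing the limit was not always enough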
Tb MetRS inh: blocks T. brucei methionyl-tRNA synthetase activity | 360,000 compounds, 0.4% hits | inhibition, % at 11.9 µM | purified T. brucei MetRS, ATP depletion, Kinase-Glo luminescence;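 active = inhibition above a per-plate cutoff of the control wells' mean inhibition plus 3 SD, cut at about 5.5% in these data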
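technique = Kinase-Glo luminescence, ATP depletion format | system = purified MetRS (methionyl-tRNA synthetase) enzyme from Trypanosoma brucei | timing = 15 min preincubation, 2 h reaction, all 25 °C | evaluation = percent inhibition versus plate control medians | dosing = single dose, 11.9 µM final nominal, 0.9% final DMSO | also added = substrates ATP, L-methionine and bulk Escherichia coli tRNA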
MT1-MMP act inh: MT1-MMP (human) activation inhibition | P50281 | HT1080 RFP-PRO-GFP cells, GFP/RFP ratio fluorescence, overnight; percent of plate control window, DMSO zero | GFP/RFP ratio change, % at 20 µM | 360,000 compounds, 0.061% hits | AID 651647;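 active = GFP/RFP ratio change of at least 30% with cell ATP level not reduced by more than half and red fluorescence within 50% of control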
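Material – HT1080 RFP-PRO-GFP cells · Control set – DMSO wells and RFP-L50D-GFP cells · Incubation – overnight cell settling, then overnight compound exposure, 37 °C, 5% CO2 · Compound dosing – single-point 20 µM compound, 1% DMSO · Read-out – GFP/RFP fluorescence ratio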
Arr AP2 block: inhibitors of human beta-arrestin and AP2 interaction; FITC-arrestin peptide / GST-AP2 beads, flow cytometry; AP2 beta2 appendage carries R879A mutation; inhibition, % at 10 µM; 340,000 compounds, 0.31% hits;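 active = inhibition above a set limit, near 3 SD of compounds lacking own fluorescence, cut at about 54% in these data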
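Measured by: flow cytometry, FL1 (488/535 nm); Material: AP2 appendage R879A on GSH beads; Evaluation: percent response; Timing: pre-incubation 12 min, peptide binding 1 h, room temperature; Also added: 50 nM FITC-arrestin peptide; Medium: PBS with 0.05% Tween 20 and 0.1% BSA.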
Arr-AP2 CP1: inhibitors of human beta-arrestin and AP2 interaction; AID 504908; 1,300 compounds, 2% hits; GST-AP2 beads, FITC arrestin peptide binding, flow cytometry; GST-fused beta2-adaptin appendage, R879A mutant; inhibition, % at 10 µM; shares compounds with Arr AP2 block;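 active = inhibition above a set limit, roughly 3 SD of non-fluorescent compound noise, cut at about 38% in these data; inactive = inhibition at or below that limit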;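 note: loss of bead fluorescence from 50 nM FITC arrestin peptide bound to appendage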
GST-FITC bead: GST-GSH bead binding interference, counter-screen | shares compounds with Arr AP2 block | GST-fluorescein binding to GSH beads, fluorescence | inhibition, % at 10 µM | 1,300 compounds, 2% hits | AID 588338;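 active = inhibition above 50%, about 3 SD of the inhibition seen with non-fluorescent compounds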;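 note: fluorescein maleimide labelled GST captured on 4 micron glutathione beads; higher means more loss of bead fluorescence from quenching or blocked binding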
Each line names hits and unclear results; the compound was inactive in the other large screens (follow-up assays come after a bar, where shown). An excerpt weighted towards active compounds, which were near 1.6% of everything screened.

Cc1ccc(N2CCN(C(CCc3ccccc3)C(=O)Nc3c(C)cccc3C)CC2)cc1 (stereo not given)	none (no result: Rin1-Abl PPI inh, Arr AP2 block)
CCCCn1cnc2sc(-c3ccccc3)cc2c1=O	none
CCOc1ccc(S(=O)(=O)Nc2ccc(C(=O)NCC3CCCO3)cc2)cc1 (stereo not given)	Arr AP2 block 56 | Arr-AP2 CP1 inactive | GST-FITC bead inactive
COc1ccc(CN(C(C)=O)c2cc(C)c([N+](=O)[O-])cc2OC)cc1OC	none (no result: Arr AP2 block)
Cc1ccc(C)c(N2CCN(C3CCCCC3NS(=O)(=O)c3ccccc3)CC2)c1 (stereo not given)	Arr AP2 block 57 | Arr-AP2 CP1 inactive | GST-FITC bead inactive
CC1CN(S(=O)(=O)c2ccc(C(=O)Nc3nc(-c4cc5ccccc5o4)cs3)cc2)CC(C)O1 (stereo not given)	Arr AP2 block 107 | Arr-AP2 CP1 inactive | GST-FITC bead inactive
Cc1cn([C@H]2C[C@H](O)[C@@H](CNCc3ccccc3OCCCN3CCOCC3)O2)c(=O)[nH]c1=O	none (no result: Arr AP2 block)
CC1(C)Cc2c(sc3c2c(=O)n(Cc2ccccc2)c2nncn32)CO1	Arr AP2 block 62 | Arr-AP2 CP1 inactive | GST-FITC bead inactive
CCOc1ccc(S(=O)(=O)NC2CCCCCC2)cc1	Arr AP2 block 57 | Arr-AP2 CP1 inactive | GST-FITC bead inactive
O=C(NCCN1CCC(n2c(=O)[nH]c3ccccc32)CC1)C(c1ccccc1)c1ccccc1	none (no result: Rin1-Abl PPI inh, Arr AP2 block)
COc1cc(OC)cc(C2=Cc3ccccc3C(CC(=O)c3ccco3)N2c2ccc(-c3cccnc3)cc2)c1 (stereo not given)	none (no result: Rin1-Abl PPI inh, Arr AP2 block)
CC(C)CN(C(=O)c1ccc(S(=O)(=O)N2CCCC2)cc1)C1CCS(=O)(=O)C1 (stereo not given)	Arr AP2 block 55 | Arr-AP2 CP1 inactive | GST-FITC bead inactive
CCSCc1nnc(SCC(=O)Nc2cccc(SC)c2)n1C	Arr AP2 block 99 | Arr-AP2 CP1 inactive | GST-FITC bead inactive
CCOc1ccc(CN2CCN(Cc3cc4ccccc4o3)CC2CCO)cc1 (stereo not given)	Arr AP2 block 66 | Arr-AP2 CP1 inactive | GST-FITC bead inactive
COc1ccc(OCc2nc3ccccc3[nH]2)cc1	none
CCCCn1c(N)c(NCC(C)C)c(=O)[nH]c1=O	Arr AP2 block 57 | Arr-AP2 CP1 inactive | GST-FITC bead inactive
Cc1ccc(Nc2nc(N)nc(CSc3ncccn3)n2)cc1	none
Cc1nc2ccc(S(=O)(=O)NC(C(=O)NC3CCCC3)C(C)C)cc2s1 (stereo not given)	none
Cc1nc(NC(=O)C2CCCCC2C(=O)O)sc1C (stereo not given)	none
CCCC(=O)N(Cc1cc(=O)[nH]c2ccccc12)c1ccccc1C	Arr AP2 block 61 | Arr-AP2 CP1 inactive | GST-FITC bead inactive
CN(C)c1ccc(C(=O)/C=C/c2ccc(Br)cc2)cc1	Arr AP2 block 98 | Arr-AP2 CP1 38 | GST-FITC bead 190
COc1ccc(C(=O)CN(Cc2ccccc2)C2=NCCS2)cc1	none
COc1ccc(-c2c(-c3ccc4c(c3)OCO4)c3ccccc3n2C)cc1	none
COCCSc1nnc(NS(=O)(=O)c2ccc(C)cc2)s1	Arr AP2 block 59 | Arr-AP2 CP1 inactive | GST-FITC bead inactive
COc1cccc(CNC(=O)Cc2ccc(NC3=NC4CS(=O)(=O)CC4S3)cc2)c1 (stereo not given)	none
CCOC(=O)[C@]12CCCC=C1N(Cc1ccc(Cl)cc1Cl)C(=O)[C@H](CC(=O)NCc1ccc(OC)c(OC)c1)C2	none (no result: Rin1-Abl PPI inh, Arr AP2 block)
O=C(c1cnn2c(C(F)F)cc(-c3ccccc3)nc12)N1CCCc2ccccc21	none | Arr-AP2 CP1 inactive | GST-FITC bead inactive
CCOc1ncccc1C(=O)Nc1ccc(OC)c(S(=O)(=O)N2CCCCC2)c1	none | Arr-AP2 CP1 inactive | GST-FITC bead inactive
Cc1ccccc1/C=N/Nc1nc2ccccc2[nH]1	none
COc1ccc(/C=C/C(=O)Nc2ccc(C)c(S(=O)(=O)N3CCOCC3)c2)cc1	none
COc1ccc(NC(=O)C[C@H]2C(=O)N(Cc3ccccc3)C[C@@H]2c2ccc(OC)cc2)cc1	none (no result: Arr AP2 block)

Source: PubChem BioAssay (several laboratories)
